Source: ChEMBL document CHEMBL4024783, “Alkylated Piperazines and Piperazine-Azole Hybrids as Antifungal Agents” (J Med Chem, 2018)
Converted amounts (≈) assume the structure as drawn.

Key:
Candida albicans [1] = test: Antifungal activity against itraconazole and fluconazole resistant Candida albicans ATCC MYA-1237 after 48 hrs by broth dilution method; format: functional; conditions: Candida albicans, ATCC MYA-1237, 48 h
How it was run: (§1)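 CLSI M27-A3 broth microdilution with minor modifications. Overnight YPD culture grown at 35 °C, 200 rpm, adjusted to OD600 0.12, diluted in RPMI 1640 buffered to pH 7.0 with 0.165 M MOPS to a final 1–2 × 10^3 CFU/mL. Test compounds at 0.015–31.3 µg/mL, 48 h at 35 °C, DMSO <1.25%. […] Triplicate.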

Candida albicans [2] = test: Antifungal activity against itraconazole and fluconazole susceptible Candida albicans ATCC MYA-2310 after 48 hrs by broth dilution method; format: functional; conditions: Candida albicans, ATCC MYA-2310, 48 h
Candida albicans [3] = test: Antifungal activity against itraconazole and fluconazole resistant Candida albicans ATCC MYA-1003 after 48 hrs by broth dilution method; format: functional; conditions: Candida albicans, ATCC MYA-1003, 48 h; how it was run: as §1
Pichia kudriavzevii = test: Antifungal activity against Candida krusei ATCC 6258 after 48 hrs by broth dilution method; format: functional; conditions: Pichia kudriavzevii, ATCC 6258, 48 h
How it was run: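 Yeasts tested per CLSI M27-A3 with minor changes. An overnight YPD culture (35 °C, 200 rpm) was adjusted to OD600 0.12 and diluted in MOPS-buffered RPMI 1640 (pH 7.0) to a final 1–2 × 10^3 CFU/mL. Compounds 0.015–31.3 µg/mL, DMSO <1.25%.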

Candida albicans [4] = test: Antifungal activity against Candida albicans ATCC 64124 after 48 hrs by broth dilution method; format: functional; conditions: Candida albicans, ATCC 64124, 48 h; how it was run: as §1
Candida parapsilosis = test: Antifungal activity against Candida parapsilosis ATCC 22019 after 48 hrs by broth dilution method; format: functional; conditions: Lodderomyces parapsilosis, ATCC 22019, 48 h
Aspergillus nidulans = test: Antifungal activity against Aspergillus nidulans ATCC 38163 after 48 hrs by broth dilution method; format: functional; conditions: Aspergillus nidulans, ATCC 38163, 48 h
How it was run: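 A. nidulans run per CLSI M38-A2. PDA spores were filtered through glass wool and counted by hemocytometer. Test range 0.03–31.3 µg/mL in MOPS-buffered RPMI 1640 (pH 7.0), final 5 × 10^5 CFU/mL.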

Nakaseomyces glabratus = test: Antifungal activity against Candida glabrata ATCC 2001 after 48 hrs by broth dilution method; format: functional, CBS 138; conditions: Nakaseomyces glabratus, CBS 138, 48 h
Aspergillus terreus = test: Antifungal activity against Aspergillus terreus ATCC MYA-3633 after 48 hrs by broth dilution method; format: functional; conditions: Aspergillus terreus, ATCC MYA-3633, 48 h
How it was run: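 Molds tested per CLSI M38-A2. Spores were harvested from sporulating PDA cultures by filtering through glass wool and counted on a hemocytometer. Serial dilutions (0.03–31.3 µg/mL) were made in RPMI 1640 buffered to pH 7.0 with 0.165 M MOPS, final inoculum 5 × 10^5 CFU/mL.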

Candida albicans [5] = test: Antifungal activity against itraconazole and fluconazole susceptible Candida albicans ATCC MYA-2876 after 48 hrs by broth dilution method; format: functional; conditions: Candida albicans, ATCC MYA-2876, 48 h
Candida albicans [6] = test: Antifungal activity against itraconazole and fluconazole resistant Candida albicans ATCC 90819 after 48 hrs by broth dilution method; format: functional; conditions: Candida albicans, ATCC 90819, 48 h; how it was run: as §1
Candida albicans [7] = test: Antifungal activity against Candida albicans ATCC 10231 after 48 hrs by broth dilution method; format: functional; conditions: ATCC 10231, 48 h
Aspergillus flavus = test: Antifungal activity against Aspergillus flavus ATCC MYA-3631 after 48 hrs by broth dilution method; format: functional; conditions: ATCC MYA-3631, 48 h
[8] = Solubility of the compound in DMSO; format: physicochemical
[9] = Aqueous solubility of the compound; format: physicochemical; conditions: buffer

SMILES | MIC (Candida albicans [1]) | MIC (Candida albicans [2]) | MIC (Candida albicans [3]) | MIC (Pichia kudriavzevii) | MIC (Candida albicans [4]) | MIC (Candida parapsilosis) | MIC (Aspergillus nidulans) | MIC (Nakaseomyces glabratus) | MIC (Aspergillus terreus) | MIC (Candida albicans [5]) | MIC (Candida albicans [6]) | MIC (Candida albicans [7]) | MIC (Aspergillus flavus) | solubility [8] | solubility [9]
OC(CNCCN1CCOCC1)(Cn1cncn1)c1ccc(F)cc1F (stereo unspecified) | 85.2 µM (≈ 31.3 µg/mL) | > 85.2 µM | > 85.2 µM | > 85.2 µM | 85.2 µM (≈ 31.3 µg/mL) | 85.2 µM (≈ 31.3 µg/mL) | > 85.2 µM | 85.2 µM (≈ 31.3 µg/mL) | > 85.2 µM | 85.2 µM (≈ 31.3 µg/mL) | > 85.2 µM | 85.2 µM (≈ 31.3 µg/mL) | > 85.2 µM | – | –
Fc1ccc(C2(Cn3cncn3)CO2)c(F)c1 (stereo unspecified) | > 132 µM | > 132 µM | > 132 µM | > 132 µM | > 132 µM | > 132 µM | > 132 µM | > 132 µM | > 132 µM | > 132 µM | > 132 µM | > 132 µM | > 132 µM | – | –
CCCCCCCCCCCCCN1CCNCC1 | 7.2 µM (≈ 1.93 µg/mL) | 7.2 µM (≈ 1.93 µg/mL) | 7.2 µM (≈ 1.93 µg/mL) | 3.6 µM (≈ 0.967 µg/mL) | 3.6 µM (≈ 0.967 µg/mL) | 7.2 µM (≈ 1.93 µg/mL) | 3.6 µM (≈ 0.967 µg/mL) | 1.8 µM (≈ 0.483 µg/mL) | 7.2 µM (≈ 1.93 µg/mL) | 7.2 µM (≈ 1.93 µg/mL) | 3.6 µM (≈ 0.967 µg/mL) | 3.6 µM (≈ 0.967 µg/mL) | 7.2 µM (≈ 1.93 µg/mL) | Soluble | Soluble
CCCCCCCCCN1CCNCC1 | 147 µM (≈ 31.3 µg/mL) | 147 µM (≈ 31.3 µg/mL) | > 147 µM | 147 µM (≈ 31.3 µg/mL) | > 147 µM | > 147 µM | > 147 µM | 147 µM (≈ 31.3 µg/mL) | > 147 µM | > 147 µM | 147 µM (≈ 31.3 µg/mL) | 147 µM (≈ 31.3 µg/mL) | 147 µM (≈ 31.3 µg/mL) | – | –
CCCCCCCCCCCCCN1CCN(CC(O)(Cn2cncn2)c2ccc(F)cc2F)CC1 (stereo unspecified) | 7.7 µM (≈ 3.89 µg/mL) | 7.7 µM (≈ 3.89 µg/mL) | 7.7 µM (≈ 3.89 µg/mL) | 1.9 µM (≈ 0.961 µg/mL) | 15.4 µM (≈ 7.79 µg/mL) | < 0.47 µM | 1.9 µM (≈ 0.961 µg/mL) | 1.9 µM (≈ 0.961 µg/mL) | 1.9 µM (≈ 0.961 µg/mL) | 3.9 µM (≈ 1.97 µg/mL) | 3.9 µM (≈ 1.97 µg/mL) | 3.9 µM (≈ 1.97 µg/mL) | 1.9 µM (≈ 0.961 µg/mL) | Soluble | Soluble
CCCCCCCCCCCN1CCNCC1 | 32.4 µM (≈ 7.79 µg/mL) | 32.4 µM (≈ 7.79 µg/mL) | 64.8 µM (≈ 15.6 µg/mL) | 32.4 µM (≈ 7.79 µg/mL) | 32.4 µM (≈ 7.79 µg/mL) | 32.4 µM (≈ 7.79 µg/mL) | 64.8 µM (≈ 15.6 µg/mL) | 32.4 µM (≈ 7.79 µg/mL) | 64.8 µM (≈ 15.6 µg/mL) | 64.8 µM (≈ 15.6 µg/mL) | 32.4 µM (≈ 7.79 µg/mL) | 32.4 µM (≈ 7.79 µg/mL) | 130 µM (≈ 31.2 µg/mL) | – | –
CC[C@H](C)C[C@H](C)CCCCCCCCC(=O)N[C@H]1C[C@@H](O)[C@@H](NCCN)NC(=O)[C@@H]2[C@@H](O)CCN2C(=O)[C@H]([C@H](O)CCN)NC(=O)[C@H]([C@H](O)[C@@H](O)c2ccc(O)cc2)NC(=O)[C@@H]2C[C@@H](O)CN2C(=O)[C@H]([C@@H](C)O)NC1=O [CASPOFUNGIN] | 0.2 µM (≈ 0.219 µg/mL) | 0.1 µM (≈ 0.109 µg/mL) | 0.4 µM (≈ 0.437 µg/mL) | 0.4 µM (≈ 0.437 µg/mL) | 0.2 µM (≈ 0.219 µg/mL) | 1.6 µM (≈ 1.75 µg/mL) | > 25.8 µM | 0.05 µM (≈ 0.0547 µg/mL) | > 25.8 µM | 0.05 µM (≈ 0.0547 µg/mL) | 0.1 µM (≈ 0.109 µg/mL) | 0.8 µM (≈ 0.875 µg/mL) | > 25.8 µM | – | –
CCCCCCCCN1CCNCC1 | > 158 µM | > 158 µM | > 158 µM | > 158 µM | > 158 µM | > 158 µM | > 158 µM | > 158 µM | > 158 µM | > 158 µM | > 158 µM | > 158 µM | > 158 µM | – | –
OC(CN1CCOCC1)(Cn1cncn1)c1ccc(F)cc1F (stereo unspecified) | > 96.5 µM | 24 to 96.5 µM (≈ 7.78 to 31.3 µg/mL) | 96.5 µM (≈ 31.3 µg/mL) | > 96.5 µM | > 96.5 µM | > 96.5 µM | 6 µM (≈ 1.95 µg/mL) | 96.5 µM (≈ 31.3 µg/mL) | 48.1 µM (≈ 15.6 µg/mL) | > 96.5 µM | 12 to 96.5 µM (≈ 3.89 to 31.3 µg/mL) | > 96.5 µM | 24 µM (≈ 7.78 µg/mL) | – | –
